E-sel inducer: E-selectin induction in HUVECs, primary screen, imaging, HUVEC, immunofluorescence imaging, single point. normalized: neutral wells 0, TNF-alpha wells 100. activation, % at 7.58 µM. hit rate 0.37% among 260,000. AID 686992, 2013;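 active means mean E-selectin-positive cell signal at least 10% of the positive control, reached in at least 60% of replicates, without over 20% cell loss; inconclusive means no rule given, readout overlaps actives, possibly toxicity-flagged; inactive means the rest, including those meeting only one limit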
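assay system = HUVEC, human umbilical vein endothelial cells | input = 3,000 HUVEC seeded per well | medium = EGM-2 growth medium on 0.1% gelatin-coated wells | dosing = one compound dose added by pin transfer | signal = immunofluorescence imaging | read-out basis = % PE-positive cells | control set = TNF-alpha, DMSO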
XiGFP reactiv: activators of inactive X chromosome reactivation, primary screen, imaging, XiGFP fibroblasts, GFP high-content imaging, set 2. activation, % at 7.58 µM. hit rate 0.055% among 360,000. XiGFP mouse fibroblasts, % GFP-positive cells imaging, 3 d; cells co-treated with 5-aza-dC sensitizer; scaled so ellipticine positive control = 100%;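 active means mean normalized replicate activation at least 10% and every replicate at or above 10%; inconclusive means only one of the two criteria met; inactive means mean below 10% and not all replicates reach 10%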;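 further: 0% = median of on-plate neutral control wells and 100% = ellipticine 6 µM median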
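System: XiGFP fibroblasts, SV40-immortalized. Medium: DMEM plus 5-aza-dC sensitizer. Doses: single point. Timing: 3 d treatment, 15 min room-temperature fixation. Control set: ellipticine 6 µM.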
DENV2 CPE rescue: inhibitors of DENV2 cytopathic effect, primary screen, cell-based, plate reader, single concentration; DENV2-infected cells, cytopathic effect rescue; CPE inhibition, % at 9.99 µM; hit rate 1.7% among 350,000; in the data active means CPE inhibition above about 20%, passing the limit was not always enough; inconclusive means no clear call, values can overlap the other calls; tested in BHK-21 cells;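 further: 0% = median of neutral control wells and 100% = median of positive control wells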
S100A4 MyoIIA: inhibitors of S100A4-myosin IIA peptide binding, primary screen, biochemical, fluorescence polarization, TAMRA-MyoIIA peptide. Protein S100-A4 (Homo sapiens), P26447. inhibition, % at 10.7 µM. hit rate 0.14% among 360,000. AID 652163, 2013;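 active means mean inhibition of at least 70% across replicates, with every replicate also reaching that level; inconclusive means mean inhibition reaches 70% but some replicates fall short; inactive means mean inhibition below 70%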
Target sequence (P26447 whole entry, looked up): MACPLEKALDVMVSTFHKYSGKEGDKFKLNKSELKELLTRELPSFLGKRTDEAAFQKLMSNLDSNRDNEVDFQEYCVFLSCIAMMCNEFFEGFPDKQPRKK
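Material: human S100A4 monomer with TAMRA-labelled myosin IIA peptide; buffer or medium: HEPES pH 7.2 with CaCl2, KCl, NaCl, DTT, Triton; compound dosing: one concentration per compound; schedule: 5 min incubation before reading; benchmarks: neutral control DMSO, positive control TFP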
* = called active by the depositor. Compounds with a hit are over-represented: about 2% of the library has one in this group of screens.

Screening COc1ccc(CN(C)C[C@@H]2OCCCC[C@@H](C)Oc3ccc(NS(=O)(=O)c4ccc(Cl)cc4)cc3C(=O)N([C@@H](C)CO)C[C@H]2C)cc1 returned XiGFP reactiv 0, DENV2 CPE rescue 34* and S100A4 MyoIIA 18.
COc1cccc(NC(=O)CCSc2ccc(C)cc2)c1 was read as E-sel inducer 0 and XiGFP reactiv 1.
Screening C[C@@H]1CN([C@H](C)CO)C(=O)c2cc(C#Cc3ccncc3)cnc2O[C@H]1CN(C)C(=O)CN(C)C returned E-sel inducer 0, XiGFP reactiv 0, DENV2 CPE rescue -2 and S100A4 MyoIIA -5.
`C[C@@H]1CN([C@H](C)CO)C(=O)Cc2cc(NC(=O)CCC(F)(F)F)ccc2O[C@H]1CN(C)C(=O)Nc1ccc(F)cc1` gave E-sel inducer 3, XiGFP reactiv 0, DENV2 CPE rescue inconclusive and S100A4 MyoIIA 3.
Screening C[C@@H]1CN([C@@H](C)CO)C(=O)Cc2cc(NC(=O)Nc3ccc4c(c3)OCO4)ccc2O[C@H]1CN(C)C returned E-sel inducer 384*, XiGFP reactiv 0, DENV2 CPE rescue 10 and S100A4 MyoIIA -4.
C=CCOc1c(Cl)cc(Cl)cc1S(=O)(=O)NCCO was read as E-sel inducer -1, XiGFP reactiv 0, DENV2 CPE rescue 77* and S100A4 MyoIIA -6.
For Cc1ccc(Sc2ncccc2O)cc1 the results were XiGFP reactiv 0, DENV2 CPE rescue 5 and S100A4 MyoIIA 0.
Screening C[C@@H]1CN([C@@H](C)CO)C(=O)c2cc(NS(=O)(=O)c3cn(C)cn3)ccc2O[C@H]1CN(C)C(=O)NC1CCCCC1 returned E-sel inducer 0, XiGFP reactiv 0, DENV2 CPE rescue 45* and S100A4 MyoIIA 2.
Screening COC(=O)C1=C(C)N(Cc2ccccc2)C(=NCCCCO)N[C@H]1c1cccc(C(F)(F)F)c1 returned E-sel inducer 0, XiGFP reactiv 0, DENV2 CPE rescue -6 and S100A4 MyoIIA -1.
For CNC(=O)C1(C)C=CC2(CCCCC2)N1C(=O)OC (stereo not drawn) the results were E-sel inducer 0, XiGFP reactiv 0, DENV2 CPE rescue 22* and S100A4 MyoIIA 0.
CC(C)NC(=O)N(C)C[C@@H]1OCCCC[C@@H](C)Oc2ccc(NC(=O)c3ccncc3)cc2C(=O)N([C@@H](C)CO)C[C@H]1C was read as E-sel inducer 0, XiGFP reactiv 0, DENV2 CPE rescue inconclusive and S100A4 MyoIIA 48.
`Cc1ccc(S(=O)(=O)N(C)C[C@@H]2OCCCC[C@@H](C)Oc3ccc(N(C)C)cc3C(=O)N([C@@H](C)CO)C[C@@H]2C)cc1` gave E-sel inducer 0 and XiGFP reactiv 0.
Screening O=C1NC[C@H](CCCCN2CCN(CCC3CCCCC3)C(=O)C2=O)N(CCC2CCCCC2)C1=O returned E-sel inducer 0, XiGFP reactiv 0, DENV2 CPE rescue 7 and S100A4 MyoIIA 9.
`Cc1ccc2nc(NC(=O)CSCC(=O)Nc3cc(C)on3)sc2c1` gave XiGFP reactiv 0, DENV2 CPE rescue inconclusive and S100A4 MyoIIA 4.
For O=C(C1CCOCC1)N1CC[C@@H]2[C@H]1c1cc(-c3cccc(F)c3)ccc1N[C@@H]2CO the results were E-sel inducer 0, XiGFP reactiv 0, DENV2 CPE rescue 88* and S100A4 MyoIIA 13.
`C[C@H]1CN([C@@H](C)CO)C(=O)c2cc(Br)cnc2O[C@H]1CN(C)C(=O)c1ccccc1F` gave E-sel inducer 0, XiGFP reactiv 0, DENV2 CPE rescue inconclusive and S100A4 MyoIIA 139*.
C[C@@H]1CCCCO[C@H](CN(C)C(=O)Nc2ccc(F)cc2)[C@H](C)CN([C@H](C)CO)C(=O)c2cc(NS(=O)(=O)c3cccs3)ccc2O1 was read as E-sel inducer 0, XiGFP reactiv -1, DENV2 CPE rescue 68* and S100A4 MyoIIA 10.
`Cc1cc(NC(=O)CCC(=O)N(c2ccccc2)C(C(=O)NC2CCCC2)c2ccc(F)cc2)no1` (stereo not drawn) gave E-sel inducer 36*, XiGFP reactiv 0, DENV2 CPE rescue -5 and S100A4 MyoIIA -3.
NS(=O)(=O)c1ccc(NC(=O)COC(=O)CCc2ccc(S(=O)(=O)N3CCOCC3)cc2)cc1 was read as XiGFP reactiv 0, DENV2 CPE rescue -5 and S100A4 MyoIIA -4.
For CCOC(=O)CSc1nc2cc3c(cc2cc1C#N)OCCO3 the results were XiGFP reactiv 0, DENV2 CPE rescue -3 and S100A4 MyoIIA -4.
CC(=O)N(C)C[C@@H]1Oc2cc(C#CCC(C)C)ccc2S(=O)(=O)N([C@H](C)CO)C[C@@H]1C was read as E-sel inducer 0, XiGFP reactiv -1, DENV2 CPE rescue -6 and S100A4 MyoIIA 114*.
Screening O=C(c1ccccc1)N1CC[C@@H]2[C@H]1c1cc(-c3ccc(F)cc3)ccc1N[C@@H]2CO returned E-sel inducer 1, XiGFP reactiv 0 and DENV2 CPE rescue 29*.
`CC(C)(C)NC(=O)C[C@H]1C[C@H](C(=O)N2CCCCC2)[C@@]2(C)c3[nH]c4cc(-c5ccco5)ccc4c3CCN2C1=O` gave E-sel inducer -1, XiGFP reactiv 0, DENV2 CPE rescue -1 and S100A4 MyoIIA -7.
COc1ccc2c3c(n(C)c2c1)[C@@H](CO)NCC31CCN(S(=O)(=O)c2cccc(C)c2)CC1 was read as E-sel inducer 0, XiGFP reactiv 0, DENV2 CPE rescue 39* and S100A4 MyoIIA -3.
Screening Cc1cc(C(=O)Nc2ccc(C)c(C)c2)n(-c2ccccc2)n1 returned E-sel inducer 53*, XiGFP reactiv 0, DENV2 CPE rescue 7 and S100A4 MyoIIA -1.
For C[C@@H]1CCCCO[C@H](CN(C)Cc2ccccc2)[C@H](C)CN([C@@H](C)CO)C(=O)c2cc(NS(=O)(=O)c3cccs3)ccc2O1 the results were XiGFP reactiv 0 and S100A4 MyoIIA -4.
`O[C@@H]1CN(Cc2cccs2)[C@@H](c2ccccc2)C[C@H]1n1cc(C2CC2)nn1` gave E-sel inducer 0, XiGFP reactiv 0, DENV2 CPE rescue inconclusive and S100A4 MyoIIA 8.
Screening O=C(CSc1ncn[nH]1)c1cccc([N+](=O)[O-])c1 returned E-sel inducer 38*, XiGFP reactiv 0, DENV2 CPE rescue -9 and S100A4 MyoIIA 3.
`COc1ccc(CN(C)C[C@H]2OCCCC[C@H](C)Oc3ccc(NC(=O)CCC(F)(F)F)cc3C(=O)N([C@H](C)CO)C[C@@H]2C)cc1` gave E-sel inducer 0, XiGFP reactiv 0, DENV2 CPE rescue 29* and S100A4 MyoIIA -13.
CO[C@H]1CN(C)C(=O)c2ccc(NS(=O)(=O)c3cccc(F)c3)cc2OC[C@@H](C)N(Cc2cc(F)ccc2F)C[C@@H]1C was read as E-sel inducer 0, XiGFP reactiv 0, DENV2 CPE rescue -8 and S100A4 MyoIIA 1.
`C=CC[C@H](CC(=O)NCCO)C(=O)NC[C@@H](OC(=O)[C@H](CC=C)CC(=O)OC(C)(C)C)c1ccccc1` gave E-sel inducer 0, XiGFP reactiv 0, DENV2 CPE rescue 8 and S100A4 MyoIIA -2.
